The subject of data set [1] is Kv2.1 closed state VSD. The settings on record: ref [22], cited from earlier work; for effect on channel opening / gating charge: Kv2.1.
Data set [2] relates to mice. Conditions: injected into mice; no reference or experiment given; cited from earlier work.
Data set [3] can be described thus: Fluorophore characterization: emission spectra in solvents. Conditions: fluorometer. It is filed as physicochemical. In short, it runs like this:
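JP-N3 emission spectra were recorded in toluene, acetone, MeOH and H2O. Each spectrum was fitted with a single six-component split pseudo-Voigt curve to give a reference line shape.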

In data set [4] the target is T1, Kv2.1 channels (Rattus norvegicus, UniProt P15387).
T1 sequence (P15387 1-857): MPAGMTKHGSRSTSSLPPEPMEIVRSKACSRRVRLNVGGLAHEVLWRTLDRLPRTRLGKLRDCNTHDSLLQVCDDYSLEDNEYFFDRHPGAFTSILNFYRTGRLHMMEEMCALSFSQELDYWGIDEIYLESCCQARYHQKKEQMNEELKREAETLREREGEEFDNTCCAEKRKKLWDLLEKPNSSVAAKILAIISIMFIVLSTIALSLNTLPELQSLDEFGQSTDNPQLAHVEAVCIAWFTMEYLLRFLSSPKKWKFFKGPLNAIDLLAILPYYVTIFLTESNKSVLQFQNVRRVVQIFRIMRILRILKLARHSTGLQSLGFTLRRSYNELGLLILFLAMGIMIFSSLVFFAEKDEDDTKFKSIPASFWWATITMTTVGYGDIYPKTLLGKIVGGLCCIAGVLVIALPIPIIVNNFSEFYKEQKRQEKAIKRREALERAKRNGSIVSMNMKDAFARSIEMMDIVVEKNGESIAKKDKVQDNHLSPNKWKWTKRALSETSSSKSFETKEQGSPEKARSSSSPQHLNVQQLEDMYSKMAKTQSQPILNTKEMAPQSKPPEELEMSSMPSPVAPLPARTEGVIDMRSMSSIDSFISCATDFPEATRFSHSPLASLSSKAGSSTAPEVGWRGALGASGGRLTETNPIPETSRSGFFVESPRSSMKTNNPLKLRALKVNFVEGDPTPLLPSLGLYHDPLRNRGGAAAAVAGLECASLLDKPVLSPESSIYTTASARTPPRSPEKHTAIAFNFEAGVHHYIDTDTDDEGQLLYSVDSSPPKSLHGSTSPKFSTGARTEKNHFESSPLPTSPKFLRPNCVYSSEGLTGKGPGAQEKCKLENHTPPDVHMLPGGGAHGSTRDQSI
Conditions: values for GxTX are from ref [23], cited from earlier work.

Where two headings read alike, the source gives them in different places.

The term Kd denotes the equilibrium constant for the complex coming apart.

In the case of “guangxitoxin-1E (EGECGGFWWKCGSGKPACCPKYVCSPKWGLCNFPMP; UniProt P84835 1-36, looked up) [GxTX-1E]”, in data set [1], the “effect on channel opening / gating charge” value is reported as “shifting channel opening to more depolarized potentials” and the “affinity for Kv2.1 closed state VSD relative to its open state” value is 5400 fold. Moreover, in data set [2], the toxicity entry is “no toxicity up to 10 mg/kg”.

Turning to `[N-]=[N+]=NCc1cc(=O)cc2oc3c4c5c(cc3nc1-2)CCCN5CCC4` [JP-N3, 10-(azidomethyl)-julolidino-phenoxazinone], the “emission peak in MeOH” value in data set [3] (200 nM JP-N3, anhydrous MeOH) was determined as 640 nm. In addition, in data set [3] (200 nM JP-N3, anhydrous hydrocarbon solvent), the “emission peak in hydrocarbon” value was 609 nm.

As for Met35Nle guangxitoxin-1E [GxTX], in data set [4] (0 mV), the dissociation constant (Kd) is 1.52 ± 0.81 µM, the koff was 38 ± 9 × 10^−3 s^−1 and the kon is 2.5 ± 1.2 × 10^−5 s^−1 nM^−1. For the same compound, in data set [4] (−100 mV), the Kd is 0.00255 ± 0.00101 µM, the koff is recorded as 0.84 ± 0.18 × 10^−3 s^−1 and the kon is given as 3.30 ± 1.10 × 10^−4 s^−1 nM^−1. The “effect on channel opening / gating charge” value in data set [1] is reported as “inhibiting early, fast gating charge transitions”.

The record behind these values is article PMC7894042 (ACS chemical neuroscience, 2020).
